hIAP activ: increases human intestinal alkaline phosphatase activity; activation factor at 10 µM; hit rate 0.16% among 330,000; P09923; purified human IAP, CDP-Star luminescence, 30 min; stronger effect = higher value; 1 = vehicle-only enzyme, 0 = enzyme-free background;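 active means activation factor of the enzyme at least 2-fold when tested at 20 µM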
Target sequence (P09923 whole entry, looked up): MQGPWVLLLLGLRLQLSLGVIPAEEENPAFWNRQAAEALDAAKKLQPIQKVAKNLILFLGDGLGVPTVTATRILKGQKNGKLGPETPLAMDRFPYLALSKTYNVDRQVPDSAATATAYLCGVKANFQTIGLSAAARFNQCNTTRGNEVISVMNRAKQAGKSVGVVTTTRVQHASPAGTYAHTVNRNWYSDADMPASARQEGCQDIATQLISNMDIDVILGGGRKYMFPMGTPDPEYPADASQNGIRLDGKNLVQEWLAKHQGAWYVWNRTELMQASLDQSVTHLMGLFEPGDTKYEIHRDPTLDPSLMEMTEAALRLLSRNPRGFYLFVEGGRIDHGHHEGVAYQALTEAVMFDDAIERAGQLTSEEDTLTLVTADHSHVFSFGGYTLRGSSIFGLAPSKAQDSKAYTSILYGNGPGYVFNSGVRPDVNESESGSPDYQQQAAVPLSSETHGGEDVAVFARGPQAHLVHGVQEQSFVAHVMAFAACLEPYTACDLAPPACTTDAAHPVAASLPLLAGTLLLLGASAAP
mIAP activ: increases mouse intestinal alkaline phosphatase activity. activation factor at 10 µM. muIAP, CDP-Star luminescence, 30 min; stronger effect = higher value; 1 = vehicle-only enzyme signal, 0 = enzyme-free wells. AID 2805. hit rate 0.24% among 330,000;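 active means activation factor of at least 2 at 20 µM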
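Assay system: mouse IAP enzyme; reagent: chemiluminescent substrate CDP-Star; dosing: test compounds delivered from DMSO solution; schedule: 30 min at room temperature; measured by: luminescence from enzymatic CDP-Star hydrolysis; controls: DMSO-only wells and no-enzyme negative control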
mIAP block: blocks mouse intestinal alkaline phosphatase | purified mouse IAP, CDP-Star luminescence, 30 min | inhibition, % at 10 µM | hit rate 0.2% among 330,000 | AID 2806;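 active means inhibition of at least 40% at 10 µM in the primary screen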;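 further: plate controls were DMSO with enzyme for no effect and no enzyme wells for full effect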
hIAP inh: blocks human intestinal alkaline phosphatase. P09923. AID 2544. hit rate 0.12% among 330,000. inhibition, % at 10 µM. purified IAP, CDP-Star luminescence, 30 min;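 active means inhibition reaching a set limit with compound at 10 µM in the primary screen, cut at about 35% in these data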;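 further: plate controls were DMSO wells with enzyme for no effect and no-enzyme buffer wells for full effect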
bIAP inh: blocks bovine intestinal alkaline phosphatase activity; purified bovine IAP, CDP-star luminescence, 30 min; inhibition, % at 20 µM; 190,000 tested, under 10 active; AID 1019;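 active means over 50% inhibition of intestinal alkaline phosphatase at 20 µM in the single-dose screen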
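test system = bovine IAP enzyme | medium = DEA buffer 100 mM, pH 9.8, with MgCl2 1.0 mM, ZnCl2 0.02 mM | detection = luminescence | dosing = single compound dose of 20 µM, 2% DMSO final | incubation = 30 min reaction at room temperature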
bIAP activator: increases bovine intestinal alkaline phosphatase activity. purified bovine IAP, CDP-star luminescence, 30 min; stronger effect = higher value; fold of DMSO-control signal, blank-subtracted. activation factor at 20 µM. hit rate 0.17% among 200,000. AID 1016;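 active means activation factor of 2 or more at 20 µM, a signal rise over negative controls twice the positive control's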
mIAP inh confirm: mouse IAP inhibition confirmation. inhibition, % at 10 µM. shares compounds with mIAP block. AID 434971. hit rate 4.7% among 11,000. purified mouse IAP, CDP-Star luminescence, 30 min;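 active means inhibition of at least 40% at 10 µM in either of the two replicates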;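 further: plate controls were DMSO wells with enzyme for no effect and buffer wells lacking enzyme for full effect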
Active calls of the source: *. Shown are actives, neighbours in structure and some others; about 0.79% of the full set was active somewhere.

How did O=C(Nc1ccccc1)NC1CC2CCC(C1)N2Cc1nnnn1Cc1ccc2c(c1)OCO2 (configuration not stated) do in these assays?
hIAP activ: 1.2; mIAP activ: 2.5*; mIAP block: -149; hIAP inh: -17; bIAP inh: -85; bIAP activator: 1.8; mIAP inh confirm: -123

What do the screens show for `S=c1[nH]nc(-c2ccc(Cl)cc2)n1/N=C/C=C/c1ccco1`?
hIAP activ: 1.2; mIAP activ: 0.44; mIAP block: 56*; hIAP inh: -15; mIAP inh confirm: 58*

What do the screens show for `Cc1cc(/C=C2\SC(=S)NC2=O)c(C)n1-c1ccc(O)cc1`?
hIAP activ: 0.88; mIAP activ: 0.27; mIAP block: 73*; hIAP inh: 12; mIAP inh confirm: 71*

How did O=c1nc2s/c(=C\c3ccco3)c(=O)n2nc1Cc1ccc(F)cc1 do in these assays?
hIAP activ: 0.87; mIAP activ: 0.54; mIAP block: 46*; hIAP inh: 13; bIAP inh: 12; bIAP activator: 0.9; mIAP inh confirm: 58*

What do the screens show for `Cc1ccc(C2C(C#N)=C(N)SC(N)=C2C#N)o1`?
hIAP activ: 0.93; mIAP activ: 0.56; mIAP block: 44*; hIAP inh: 7; bIAP inh: 6; bIAP activator: 0.9; mIAP inh confirm: 45*

How did COc1ccccc1N(CC(=O)Nc1ccc(Cc2ccncc2)cc1)S(=O)(=O)c1ccccc1 do in these assays?
hIAP activ: 1.2; mIAP activ: 1.2; mIAP block: -22; hIAP inh: -23

Results for CCCN(C(=O)CCNC(=O)Cn1cnc2ccccc2c1=O)c1cccc(Cl)c1 ?
hIAP activ: 0.91; mIAP activ: 1; mIAP block: -3; hIAP inh: 9

Results for COc1ccc(CCNC(=O)c2cc(-c3ccc(C)c(C)c3O)n[nH]2)cc1OC ?
hIAP activ: 1.9; mIAP activ: 1.1; mIAP block: -8; hIAP inh: -91; bIAP inh: -37; bIAP activator: 1.4

What do the screens show for `COc1cccc(NC(=O)NC(C)C2CC3CCC2C3)c1` (configuration not stated)?
hIAP activ: 0.94; mIAP activ: 2.7*; mIAP block: -167; hIAP inh: 6; bIAP inh: -9; bIAP activator: 1.1; mIAP inh confirm: -97

What do the screens show for `COc1cc(OC)c(-c2c3cc(O)c(=O)cc-3oc3cc(O)c(O)cc23)cc1OC`?
hIAP activ: 1.1; mIAP activ: 0.56; mIAP block: 44*; hIAP inh: -14; bIAP inh: -2; bIAP activator: 1; mIAP inh confirm: 59*

How did O=C(O)c1ccccc1-c1ccc(/C=c2\sc3nc4cc(Br)cnc4n3c2=O)o1 do in these assays?
hIAP activ: 1; mIAP activ: 0.22; mIAP block: 78*; hIAP inh: 0; bIAP inh: 2; bIAP activator: 1; mIAP inh confirm: 75*

How did Nc1nnc(-c2ccco2)s1 do in these assays?
hIAP activ: 0.8; mIAP activ: 0.4; mIAP block: 60*; hIAP inh: 20; bIAP inh: -6; bIAP activator: 1.1; mIAP inh confirm: 66*

How did Cc1ccc(NC(=O)CSc2n[nH]c(-c3cccnc3)n2)c(Br)c1 do in these assays?
hIAP activ: 0.93; mIAP activ: 0.98; mIAP block: 2; hIAP inh: 8

What do the screens show for `CCOc1ccc(OCCC(=O)NNC(=O)c2ccncc2)cc1`?
hIAP activ: 0.91; mIAP activ: 1.1; mIAP block: -5; hIAP inh: 9

How did CCC(C)N(C(=O)CSc1nnc2ccccn12)C1CCS(=O)(=O)C1 (configuration not stated) do in these assays?
hIAP activ: 0.89; mIAP activ: 0.99; mIAP block: 1; hIAP inh: 11

What do the screens show for `O=C(Nc1ccc2c(c1)CCC2)Nc1ccc(F)cc1F`?
hIAP activ: 0.95; mIAP activ: 1.3; mIAP block: -32; hIAP inh: 5

What do the screens show for `S=c1[nH]nc(-c2cccnc2)n1/N=C/C=C/c1ccco1`?
hIAP activ: 0.97; mIAP activ: 0.53; mIAP block: 47*; hIAP inh: 3; bIAP inh: 3; bIAP activator: 1; mIAP inh confirm: 60*

What do the screens show for `CN(CC(=O)Nc1cccc(Cl)c1)S(=O)(=O)c1ccc2[nH]c(=O)oc2c1`?
hIAP activ: 0.87; mIAP activ: 0.42; mIAP block: 58*; hIAP inh: 13; mIAP inh confirm: 74*

Results for O=C(Cc1cc(=O)oc2cc(O)ccc12)NC(Cc1ccc(Cl)cc1)C(=O)O (configuration not stated) ?
hIAP activ: 1.1; mIAP activ: 1; mIAP block: -3; hIAP inh: -8

What do the screens show for `NNC(=S)Nc1ccc(S(=O)(=O)N2CCCCC2)cc1`?
hIAP activ: 0.96; mIAP activ: 0.98; mIAP block: 2; hIAP inh: 4

How did CNC[C@@H]1Oc2ccc(NC(=O)Nc3cccc4ccccc34)cc2C(=O)N([C@@H](C)CO)C[C@@H]1C do in these assays?
hIAP activ: 1; mIAP activ: 4.3*; mIAP block: -325; hIAP inh: -2; mIAP inh confirm: -143

How did CC1=C(C(=O)NC2CC(C)(C)Cc3c2cnn3-c2cccc(F)c2)OCCO1 (configuration not stated) do in these assays?
hIAP activ: 0.94; mIAP activ: 0.96; mIAP block: 4; hIAP inh: 6

How did O=C(/C=C/c1ccco1)NC(=S)Nc1cccc(C(=O)O)c1 do in these assays?
hIAP activ: 0.83; mIAP activ: 0.52; mIAP block: 48*; hIAP inh: 17; mIAP inh confirm: 63*

What do the screens show for `CCc1ccc(C2C(C#N)=C(N)SC(N)=C2C#N)s1`?
hIAP activ: 0.99; mIAP activ: 0.77; mIAP block: 23; hIAP inh: 1; bIAP inh: 9; bIAP activator: 0.9

Results for COc1ccc2c(c1)C=Cc1ccccc1O2 ?
hIAP activ: 1; mIAP activ: 1.1; mIAP block: -9; hIAP inh: -4

Results for C[C@H](CO)N1C[C@H](C)[C@@H](CN(C)S(=O)(=O)c2ccccc2)Oc2ccc(NC(=O)Nc3ccccc3)cc2C1=O ?
hIAP activ: 0.96; mIAP activ: 3.2*; mIAP block: -216; hIAP inh: 4; mIAP inh confirm: -162

How did Cc1cc(=O)n2[nH]cc(C(=O)O)c2n1 do in these assays?
hIAP activ: 0.95; mIAP activ: 0.47; mIAP block: 53*; hIAP inh: 5; bIAP inh: 9; bIAP activator: 0.9; mIAP inh confirm: 58*

Screens (PubChem)
